According to ChEMBL document CHEMBL4382230, “Structure-activity relationships, biological evaluation and structural studies of novel pyrrolonaphthoxazepines as antitumor agents” (Eur J Med Chem, 2019):
Values after ≈ are worked out from the molar mass of the structure shown. Active and inactive are the calls of the source. The calls are words filed in the database; no cut-off is given here.

Tests used:
HL-60 [1] = experiment: Cytotoxicity against human HL60 cells assessed as reduction in cell viability after 72 hrs by alamar blue assay; type: functional, cell-based; details: HL-60, 72 h
How it was run: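 HL-60 at 300,000 cells/ml treated in triplicate with compound or vehicle (0.1% v/v DMSO) for 72 h. Cells then incubated in 10% (v/v) AlamarBlue and fluorescence read at excitation 544 nm, emission 590 nm. IC50 is the mean of at least three separate determinations.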

HL-60 [2] = experiment: Cell cycle arrest in human HL60 cells assessed as accumulation of cells at G2/M phase at 10 uM after 24 hrs by propidium iodide staining-based flow cytometric analysis; type: functional
How it was run: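 HL-60 exposed to 10 μM for 24 h, vehicle 0.1% DMSO. Cells plated at 2×10^5 cells/mL, stained in PBS with 0.1% sodium citrate, 0.1% NP40 and propidium iodide for 30 min at room temperature in the dark. DNA content by flow cytometry; G2/M fraction reported.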

[3] = Cytotoxicity against human A2780AD cells after 48 hrs by MTT assay; type: functional, cell-based
How it was run: (§1)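 Cells seeded at 12,000 to 17,000 per well depending on line, incubated overnight, then given serial dilutions of ligand for 48 h. MTT at 2.5 mg/mL added for 4 h at 37 °C, formazan solubilized overnight (10% SDS, 45% dimethylformamide, pH 5.5), absorbance read at 595/690 nm. IC50 from log-dose response curves; mean ± SE of three independent assays.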

NIH3T3 [4] = experiment: Cytotoxicity against mouse NIH/3T3 cells after 48 hrs by MTT assay; type: cell-based; details: NIH3T3, 48 h; how it was run: as §1
Tubulin (Homo sapiens) [5] = molecular target: T1, Tubulin (Homo sapiens) (UniProt P68371+Q9H4B7+P0DPH7+P68366+Q13509+Q71U36+P04350+Q3ZCM7+P07437+P68363+Q9BQE3+Q6PEY2+Q13885+Q9BVA1+Q9BUF5); experiment: Displacement of podophyllotoxin from tubulin (unknown origin) by ultracentrifugation method; type: protein-complex assay
NIH3T3 [6] = experiment: Cytotoxicity against mouse NIH/3T3 cells harboring MDR G185 after 48 hrs by MTT assay; type: functional, cell-based; details: NIH3T3, 48 h; how it was run: as §1
A2780 = experiment: Cytotoxicity against human A2780 cells after 48 hrs by MTT assay; type: functional, cell-based; details: A2780, 48 h; how it was run: as §1
[7] = Ratio of IC50 for mouse NIH/3T3 cells harboring MDR G185 to IC50 for mouse NIH/3T3 cells
How it was run: (§2)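 Relative resistance: IC50 in the P-gp overexpressing resistant line divided by IC50 in the parental line. Both IC50s came from the 48 h MTT assay (serial dilutions, absorbance at 595/690 nm, log-dose response curves, three independent assays).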

Tubulin (Homo sapiens) [8] = molecular target: T1, Tubulin (Homo sapiens); experiment: Inhibition of tubulin (unknown origin) polymerization at 27.5 uM measured over 70 mins by turbidity method; type: protein-complex assay
How it was run: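 Tubulin at 25 µM in GAB buffer (10 mM sodium phosphate, 30% glycerol, 1 mM EGTA, 6 mM MgCl2, 1 mM GTP, pH 6.7) with 27.5 µM compound or DMSO vehicle. Turbidity is read at 355 nm for 70 min at 37 °C. Data are normalized to the initial stable absorbance plateau to correct for compound absorbance.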

[9] = Ratio of IC50 for human A2780AD cells to IC50 for human A2780 cells; type: functional; how it was run: as §2
Tubulin (Homo sapiens) [10] = molecular target: T1, Tubulin (Homo sapiens); experiment: Binding affinity to tubulin (unknown origin) by analytical ultracentrifugation
[11] = Apparent solubility of compound in sodium phosphate buffer at 15 uM after 20 mins; type: physicochemical
GISTT1 = experiment: Cytotoxicity against human GISTT1 cells assessed as reduction in cell viability at 1 uM after 48 hrs by alamar blue assay; type: functional, cell-based
How it was run: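 GIST-T1 seeded at 4000 cells/well, exposed to 1 or 10 μM for 48 h; viability read by AlamarBlue.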

PC-9 = experiment: Cytotoxicity against human PC9 cells assessed as reduction in cell survival at 0.1 to 10 uM after 18 hrs by MTT assay; type: functional, cell-based
How it was run: (§3)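 Seeded at 2,500 cells/well in medium with 10% serum. After adhesion, exposed to 0.1, 1 and 10 μM in medium with 5% serum for 18 h. Medium then replaced with fresh medium containing 1.2 mM MTT for 4 h; formazan dissolved in DMSO, absorbance at 540 nm. Results given as % of basal response.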

B16-F1 = experiment: Cytotoxicity against mouse B16-F1 cells assessed as reduction in cell survival at 0.1 to 10 uM after 18 hrs by MTT assay; type: functional, cell-based; how it was run: as §3
A549 = experiment: Cytotoxicity against human A549 cells assessed as reduction in cell survival at 0.1 to 10 uM after 18 hrs by MTT assay; type: functional, cell-based; how it was run: as §3
NB-4 [12] = experiment: Induction of differentiation in human NB4 cells at 500 nM after 24 hrs in presence of ATRA by CD11c staining-based flow cytometric analysis; type: functional, cell-based
How it was run: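 NB4 exposed to 0.5 μM compound together with 1 μM ATRA for 24 h. Cells stained with PE-conjugated CD11c (mouse IgG1-PE control) for 1 h at 4 °C in the dark, washed, resuspended in PBS with propidium iodide (0.25 μg/mL), then analysed by flow cytometry. Biological triplicates, mean ± S.E.M.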

HCC827 [13] = experiment: Cytotoxicity against human HCC827 cells assessed as reduction in cell survival at 0.1 to 10 uM after 50 to 60 hrs by MTT assay; type: functional, cell-based
B16-F10 = experiment: Cytotoxicity against mouse B16F10 cells assessed as reduction in cell survival at 0.1 to 10 uM after 18 hrs by MTT assay; type: functional, cell-based; how it was run: as §3
NB-4 [14] = experiment: Cell cycle arrest in human NB4 cells assessed as accumulation of cells at G1 phase after 24 hrs by propidium iodide staining-based flow cytometric analysis; type: functional
How it was run: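 NB4 cultured at 37 °C, 5% CO2 in RPMI-1640 with 10% heat-inactivated FBS. Treated at 50 and 100 nM, 1 and 10 μM for 24 h. Cells fixed/permeabilized in 70% ethanol overnight at 4 °C, then given RNase and 20 μg/ml PI for 30 min. Doublets excluded, 20,000 events per sample; cell-cycle phase distribution analysed.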

HCC827 [15] = experiment: Cytotoxicity against human HCC827 cells assessed as reduction in cell survival at 0.1 to 10 uM after 18 hrs by MTT assay; type: functional, cell-based; how it was run: as §3
[16] = Solubility of compound in pH 7.4 aqueous solution after 12 hrs by HPLC analysis; type: physicochemical
How it was run: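 Water solubility at pH 7.4 measured by HPLC analysis.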

SMILES | IC50 (HL-60 [1]) [nM] | Activity (HL-60 [2]) | IC50 [3] [nM] | IC50 (NIH3T3 [4]) [nM] | IC50 (NIH3T3 [6]) [nM] | IC50 (A2780) [nM] | Ratio IC50 [7] | Ratio IC50 [9] | other results
O=C1c2cccn2-c2cc3ccccc3cc2OC1c1cccc2cccnc12 (configuration not stated) | 1080 |  |  |  |  |  |  |  | 
CCc1ccc2cccc(C3=C(OC(=O)N(CC)CC)c4cccn4-c4cc5ccccc5cc4O3)c2n1 |  | Active |  |  |  |  |  |  | 
CCN(CC)CCCC(C)NC(=O)OC1=C(c2cccc3ccccc23)Oc2cc3ccccc3cc2-n2cccc21 (configuration not stated) |  | Active |  |  |  |  |  |  | 
CCN(CC)CCCC(C)NC(=O)OC1=C(c2cccc3cccnc23)Oc2cc3ccccc3cc2-n2cccc21 (configuration not stated) |  | Active | 1350 | 2300 | 2500 | 1900 | 1.08 | 0.71 | inhibition (Tubulin (Homo sapiens) [5]): Active; inhibition (Tubulin (Homo sapiens) [8]): Active; Kb (Tubulin (Homo sapiens) [10]): 114 ×10⁷ /M; solubility at 20 min, 15 µM [11]: 2.89 µM (≈ 1.62 µg/mL)
O=C1c2cccn2-c2cc3ccccc3cc2OC1c1cccc2ncccc12 (configuration not stated) | 2770 |  |  |  |  |  |  |  | 
CCN(CC)C(=O)OC1=C(c2cccc3cccnc23)Oc2cc3ccccc3cc2-n2cccc21 | 4580 |  |  |  |  |  |  |  | 
CN(C)C(=O)OC1=C(c2cccc3cccnc23)Oc2cc3ccccc3cc2-n2cccc21 | 300 |  |  |  |  |  |  |  | Activity (GISTT1): Active
CC(=O)OC1=C(c2cccc3cccnc23)Oc2cc3ccccc3cc2-n2cccc21 | 263 | Active | 79 | 34 | 68 | 76 | 2 | 1.03 | Activity (PC-9): Active; inhibition (Tubulin (Homo sapiens) [5]): Active; Activity (B16-F1): Active; Activity (A549): Active; Activity (NB-4 [12]): Active; inhibition (Tubulin (Homo sapiens) [8]): Active; Activity (HCC827 [13]): inactive; Activity (B16-F10): Active; Activity (NB-4 [14]): Dose-dependent effect; Activity (HCC827 [15]): Active; Activity (GISTT1): Active; Kb (Tubulin (Homo sapiens) [10]): 115 ×10⁷ /M; solubility at 20 min, 15 µM [11]: 0.36 µM (≈ 0.151 µg/mL)
CC(=O)O[C@H]1C(=O)[C@@]2(C)[C@H]([C@H](OC(=O)c3ccccc3)[C@]3(O)C[C@H](OC(=O)[C@H](O)[C@@H](NC(=O)c4ccccc4)c4ccccc4)C(C)=C1C3(C)C)[C@]1(OC(C)=O)CO[C@@H]1C[C@@H]2O [PACLITAXEL] |  |  | 700 | 25 | 4880 | 3.3 | 195 | 212.12 | 
CC[C@]1(O)C[C@@H]2CN(CCc3c([nH]c4ccccc34)[C@@](C(=O)OC)(c3cc4c(cc3OC)N(C)[C@H]3[C@@](O)(C(=O)OC)[C@H](OC(C)=O)[C@]5(CC)C=CCN6CC[C@]43[C@@H]65)C2)C1 [VINBLASTINE] |  |  | 44 | 1 | 70.4 | 0.5 | 70.4 | 88 | 
CC(=O)OC1=C(c2cccc3cnccc23)Oc2cc3ccccc3cc2-n2cccc21 |  |  | 810 | 375 | 876 | 301 | 2.33 | 2.69 | inhibition (Tubulin (Homo sapiens) [5]): Active; inhibition (Tubulin (Homo sapiens) [8]): Active; Kb (Tubulin (Homo sapiens) [10]): 16 ×10⁷ /M; solubility at 20 min, 15 µM [11]: 0.22 µM (≈ 0.0921 µg/mL)
COc1cc2c(c(OC)c1OC)-c1ccc(OC)c(=O)cc1[C@@H](NC(C)=O)CC2 [COLCHICINE] |  |  | 500 | 25 | 1120 | 13.1 | 44.7 | 38.2 | 
COC(=O)Nc1nc2ccc(C(=O)c3cccs3)cc2[nH]1 [NOCODAZOLE] |  |  |  |  |  |  |  |  | solubility at 12 h [16]: < 1000 µg/mL
CC(=O)OC1=C(c2cnc3ccccc3c2)Oc2cc3ccccc3cc2-n2cccc21 | 6460 | Active |  |  |  |  |  |  | Activity (PC-9): inactive; Activity (B16-F1): inactive; Activity (A549): inactive; Activity (HCC827 [13]): inactive; Activity (B16-F10): inactive; Activity (HCC827 [15]): inactive
CC(=O)NC1=C(c2cccc3ccccc23)Oc2cc3ccccc3cc2-n2cccc21 |  | Active |  |  |  |  |  |  | 
